The nature of data set [1]: Partition coefficient (logP). In kind it is physicochemical. As to conditions: octanol/water. The method in brief: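 50-100 μCi of tracer in 0.1 M phosphate buffer pH 7.4 (5 mL) plus n-octanol (5 mL). Shaken vigorously for 30 min at 37 °C, five mixtures. 100 μL of each layer gamma-counted. log P from the octanol/water count ratio, n = 5. A calculated value was also obtained with Pallas 1.2.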

For data set [2], the species on record is Rattus norvegicus. The data set is described as follows: Biodistribution of [11C]-CGP- 12388 (10 minutes post injection) in heart of male wistar rats. Type of data set: ADME, organism-based. The note with it: in vivo. The method in brief: (§1)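 Male Wistar rats (200 ± 20 g) under pentobarbital anesthesia (60 mg/kg ip) got iv saline (controls, n = 4) or 500 μg (±)-propranolol (blocking, n = 4) <1 min before the tracer. Tracer dose was 1 MBq (30 pmol) in 0.3 mL. Rats were killed by heart extirpation at 10 min and tissues counted. Plasma was spun 3 min at 1000g. Uptake is given as DAR, mean ± SD.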

For data set [3], the species on record is Rattus norvegicus. The data set is described as follows: Biodistribution of [11C]-CGP- 12388 (10 minutes post injection) in lung of male wistar rats. Type of data set: ADME, organism-based. The note with it: in vivo. The method in brief: as §1
Data set [4] is filed under the species Rattus norvegicus. Put plainly: Biodistribution of [11C]-CGP- 12388 (60 minutes post injection) in fat of male wistar rats. The note with it: in vivo, 1 h. In kind it is ADME, organism-based, Adipose tissue. An outline of the steps: (§2)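 Wistar males (200 ± 20 g) were given pentobarbital 60 mg/kg ip, plus 15-20 mg/kg if needed before dissection. Saline controls (n = 6) or 500 μg (±)-propranolol iv blocking rats (n = 4) were pretreated <1 min before 1 MBq (30 pmol) tracer in 0.3 mL. Sacrifice and dissection were at 60 min. DAR = (cpm/g tissue)/(injected cpm/g body weight); mean ± SD.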

The species entered for data set [5] is Rattus norvegicus. Put plainly: Biodistribution of [11C]-CGP- 12388 (10 minutes post injection) in kidney of male wistar rats. In kind it is ADME, organism-based. The note with it: in vivo. The method in brief:
as §1

The species entered for data set [6] is Rattus norvegicus. The data set is described as follows: Biodistribution of [11C]-CGP- 12388 (10 minutes post injection) in trachea of male wistar rats. Type of data set: ADME, organism-based. The note with it: in vivo. An outline of the steps:
as §1

The species entered for data set [7] is Rattus norvegicus. Put plainly: Biodistribution of [11C]-CGP- 12388 (60 minutes post injection) in liver of male wistar rats. In kind it is ADME, organism-based. The note with it: in vivo, 1 h. The method in brief: as §2
The species named for data set [8] is Rattus norvegicus. Put plainly: Biodistribution of [11C]-CGP- 12388 (60 minutes post injection) in heart of male wistar rats. Type of data set: ADME, organism-based. As to conditions: in vivo, 1 h. The method in brief:
as §2

The species named for data set [9] is Rattus norvegicus. Put plainly: Biodistribution of [11C]-CGP- 12388 (60 minutes post injection) in bone of male wistar rats. In kind it is ADME, organism-based, Bone element. As to conditions: in vivo, 1 h. The method in brief: as §2
For data set [10], the species on record is Rattus norvegicus. Put plainly: Biodistribution of [11C]-CGP- 12388 (10 minutes post injection) in muscle of male wistar rats. As to conditions: in vivo. Type of data set: ADME, organism-based, Muscle tissue. An outline of the steps: as §1
The species entered for data set [11] is Rattus norvegicus. Put plainly: Biodistribution of [11C]-CGP- 12388 (60 minutes post injection) in red blood cells of male wistar rats. In kind it is ADME, organism-based. As to conditions: in vivo, 1 h. An outline of the steps:
as §2

The species named for data set [12] is Rattus norvegicus. Put plainly: Biodistribution of [11C]-CGP- 12388 (10 minutes post injection) in spleen of male wistar rats. In kind it is ADME, organism-based. The note with it: in vivo. The method in brief:
as §1

The species named for data set [13] is Rattus norvegicus. Put plainly: Biodistribution of [11C]-CGP- 12388 (60 minutes post injection) in muscle of male wistar rats. In kind it is ADME, organism-based, Muscle tissue. The note with it: in vivo, 1 h. An outline of the steps: as §2
The species entered for data set [14] is Rattus norvegicus. Put plainly: Biodistribution of [11C]-CGP- 12388 (10 minutes post injection) in cerebellum of male wistar rats. In kind it is ADME, organism-based. As to conditions: in vivo. An outline of the steps:
as §1

For data set [15], the species on record is Rattus norvegicus. Put plainly: Biodistribution of [11C]-CGP- 12388 (60 minutes post injection) in cortex of male wistar rats. As to conditions: in vivo, 1 h. Type of data set: ADME, organism-based. The method in brief: as §2
The species named for data set [16] is Rattus norvegicus. Put plainly: Biodistribution of [11C]-CGP- 12388 (60 minutes post injection) in kidney of male wistar rats. In kind it is ADME, organism-based. The note with it: in vivo, 1 h. The method in brief:
as §2

The species named for data set [17] is Rattus norvegicus. Put plainly: Biodistribution of [11C]-CGP- 12388 (60 minutes post injection) in lung of male wistar rats. Type of data set: ADME, organism-based. The note with it: in vivo, 1 h. The method in brief:
as §2

For data set [18], the species on record is Rattus norvegicus. The data set is described as follows: Biodistribution of [11C]-CGP- 12388 (10 minutes post injection) in liver of male wistar rats. As to conditions: in vivo. In kind it is ADME, organism-based. An outline of the steps: as §1
Data set [19] is filed under the species Rattus norvegicus. The data set is described as follows: Biodistribution of [11C]-CGP- 12388 (10 minutes post injection) in cortex of male wistar rats. The note with it: in vivo. Type of data set: ADME, organism-based. The method in brief:
as §1

For data set [20], the species on record is Rattus norvegicus. Put plainly: Biodistribution of [11C]-CGP- 12388 (60 minutes post injection) in spleen of male wistar rats. Type of data set: ADME, organism-based. The note with it: in vivo, 1 h. The method in brief: as §2
The species named for data set [21] is Rattus norvegicus. Put plainly: Biodistribution of [11C]-CGP- 12388 (10 minutes post injection) in plasma of male wistar rats. In kind it is ADME, organism-based. As to conditions: in vivo. The method in brief:
as §1

For data set [22], the species on record is Rattus norvegicus. The data set is described as follows: Biodistribution of [11C]-CGP- 12388 (10 minutes post injection) in intestine of male wistar rats. Type of data set: ADME, organism-based. As to conditions: in vivo. An outline of the steps: as §1
Data set [23] is filed under the species Rattus norvegicus. The data set is described as follows: Biodistribution of [11C]-CGP- 12388 (10 minutes post injection) in fat of male wistar rats. The note with it: in vivo. In kind it is ADME, organism-based, Adipose tissue. The method in brief: as §1
The species named for data set [24] is Rattus norvegicus. The data set is described as follows: Biodistribution of [11C]-CGP- 12388 (60 minutes post injection) in intestine bone of male wistar rats. Type of data set: ADME, organism-based. As to conditions: in vivo, 1 h, in the assay text read “intestine” for “intestine bone”. An outline of the steps: as §2
Data set [25] is filed under the species Rattus norvegicus. Put plainly: Biodistribution of [11C]-CGP- 12388 (10 minutes post injection) in bone of male wistar rats. In kind it is ADME, organism-based, Bone element. As to conditions: in vivo. An outline of the steps: as §1
For data set [26], the species on record is Rattus norvegicus. Put plainly: Biodistribution of [11C]-CGP- 12388 (60 minutes post injection) in plasma of male wistar rats. In kind it is ADME, organism-based. As to conditions: in vivo, 1 h. The method in brief: as §2
For data set [27], the species on record is Rattus norvegicus. Put plainly: Biodistribution of [11C]-CGP- 12388 (10 minutes post injection) in red blood cells of male wistar rats. Type of data set: ADME, organism-based. As to conditions: in vivo. An outline of the steps:
as §1

The species named for data set [28] is Rattus norvegicus. The data set is described as follows: Biodistribution of [11C]-CGP- 12388 (60 minutes post injection) in trachea of male wistar rats. In kind it is ADME, organism-based. As to conditions: in vivo, 1 h. An outline of the steps:
as §2

Data set [29] is filed under the species Rattus norvegicus. Put plainly: Biodistribution of [11C]-CGP- 12388 (60 minutes post injection) in cerebellum of male wistar rats. In kind it is ADME, organism-based. The note with it: in vivo, 1 h. The method in brief: as §2

`[3H]c1cc([3H])c2c(c1OCC(O)CNC(C)(C)C)=NC(=O)N=2` (configuration not stated) returned a logP in data set [1] of -0.5. Also, the DAR stood at 0.94 in data set [2] and 2.3 in data set [3].

Take `C[11CH](C)NC[C@H](O)COc1cccc2[nH]c(O)nc12`: the DAR is on record as 0.26 in [4]; 2.44 in data set [5]; 0.7 in data set [6]; 0.68 in [7]; 0.76 in [8]; 0.23 in data set [9]. Also, the DAR turned out to be 0.23 in data set [10]; 0.49 in data set [11]; 0.78 in data set [12]; 0.36 in data set [13]; 0.09 in data set [14]; 0.72 in [2]. The DAR in [15] worked out at 0.25; in data set [16], 0.94; in data set [17] it was 0.88; in data set [18], 1.65; in [19] it was 0.07; in data set [20] it was 0.49. In addition, the DAR was 0.5 in data set [21]; 0.55 in data set [22]; 0.16 in data set [23]; 1.14 in data set [24]; 0.2 in [25]; 0.4 in data set [26]. Also, the DAR in [3] is 1.26; in data set [27], 0.7; in [28], 0.86; in data set [29], 0.26. This molecule gave a logP in [1] of -0.64.

A word on the logP: it is the decadic logarithm of the partition coefficient of the neutral form, usually between octanol and water. Read a high logP as a more lipophilic compound.

The values are drawn from ChEMBL document CHEMBL1130239, “Synthesis and evaluation of (S)-4-(3-(2'-[11C]isopropylamino)-2-hydroxypropoxy) -2H-benzimidazol -2-one ((S)-[11C]CGP 12388) and (S)-4-(3-((1'-[18F]-fluoroisopropyl)amino)-2-hydroxypropoxy) -2H- benzimidazol-2-one ((S)-[18F]fluoro-CGP 12388) for visualization of beta-adrenoceptors with positron …” (J Med Chem, 1997).
